Reference: article PMC8122083 (ACS infectious diseases, 2021)
Values after ≈ are worked out from the molar mass of the structure shown. Like-named read-outs stand apart in the source and are kept apart here.

Legend:
Cytotoxicity assay = assay type: cell-based; conditions: human, FaDu cells
Method in brief: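 FaDu cells, maintained per ATCC protocols, were seeded in EMEM with 10% FBS at 3 x 10^5 cells/ml and grown 24 h at 37°C, 5% CO2. Medium was replaced with two-fold serial dilutions of test compound in fresh medium for 72 h, then with FBS-free EMEM plus resazurin (final 0.15 mM) for 3-5 h. Fluorescence read at ex 540/em 590 nm. IC50 fitted from percent inhibition versus growth controls, converted to pIC50, and reported as mean ± S.E.M.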

H. pylori ATCC 43504 = assay: H. pylori IC50 dose response; assay type: cell-based; conditions: for IC50: Helicobacter pylori; for fold increase in potency: ATCC 43504 (stated for both strains), lead compounds relative to hits
H. pylori SS1 [1] = assay: H. pylori IC50 dose response; assay type: cell-based; conditions: for IC50: Helicobacter pylori; for fold increase in potency: SS1 (stated for both strains), lead compounds relative to hits; for fold greater potency than compound 1: H. pylori SS1
H. pylori = H. pylori murine infection model; assay type: in vivo, mouse; conditions: compared to metronidazole control
Solubility = assay type: physicochemical
H. pylori SS1 [2] = assay: ex vivo H. pylori infection model; set-up: species or system mouse; conditions: 0.6 μg/mL (1.6μM), 24 hours
[3] = system: panel of representative Gram-negative and Gram-positive species, including commensals; assay: MIC against panel of representative Gram-negative and Gram-positive species; assay type: cell-based
Mouse pharmacokinetics = assay type: in vivo, mice
[4] = system: H. pylori HM-274 resistant isolates; assay: MIC of spontaneous resistant mutants of H. pylori HM-274; assay type: cell-based; conditions: two spontaneous mutants selected at twice the MIC of 28
[5] = ATCC43504, read-out: H. pylori ATCC 43504 pIC50 (converted)
[6] = SS1, read-out: H. pylori SS1 pIC50 (converted)

SMILES	IC50 at 72 h (Cytotoxicity assay)	IC50 (H. pylori ATCC 43504; [5])	IC50 (H. pylori SS1 [1]; [6])	other results
OCCNc1ncnc2sc(-c3ccccc3)cc12 [Compound 9, 2-((6-phenylthieno[2,3-d]pyrimidin-4-yl)amino)ethan-1-ol]	100000 nM	5010 nM	2000 nM	
COc1ccc(C(CO)Nc2ncnc3sc(-c4ccccc4)cc23)cc1 (centres unmarked) [Compound 25, 2-(4-methoxyphenyl)-2-((6-phenylthieno[2,3-d]pyrimidin-4-yl)amino)ethan-1-ol]	398000 nM	20 nM	20 nM	fold increase in potency (H. pylori ATCC 43504): > 69 fold; IC50 (H. pylori ATCC 43504; ATCC43504): 21 nM; efficacy in H. pylori murine infection model (H. pylori; 25 mg/kg (IP)): did not show efficacy; efficacy in H. pylori murine infection model (H. pylori; 50 mg/kg (IP)): did not show efficacy; efficacy in H. pylori murine infection model (H. pylori; 50 mg/kg (PO)): did not show efficacy; solubility (Solubility): 1 µM (≈ 0.377 µg/mL); effectiveness in ex vivo model (H. pylori SS1 [2]): highly effective; samples with colony counts below the limit of detection (H. pylori SS1 [2]; 10 samples): 6 of the 10; fold increase in potency (H. pylori SS1 [1]): > 69 fold; MIC [3]: ≥ 16 µg/mL; exposure upon oral dosing (Mouse pharmacokinetics; mice, oral (PO), compared with IP): lower exposure; AUC (Mouse pharmacokinetics; mouse, plasma, ip, 50 mg/kg): 31900 ng·h/mL
CC(C)C(CO)Nc1ncnc2sc(-c3ccccc3)cc12 (centres unmarked) [Compound 18, 3-methyl-2-((6-phenylthieno[2,3-d]pyrimidin-4-yl)amino)butan-1-ol]	50100 nM	3160 nM	794 nM	
CC(O)CNc1ncnc2sc(-c3ccccc3)cc12 (centres unmarked) [Compound 11, 1-((6-phenylthieno[2,3-d]pyrimidin-4-yl)amino)propan-2-ol]	63100 nM	1000 nM	398 nM	fold increase in potency over compound 1 (H. pylori ATCC 43504; ATCC43504): less than 2 fold; fold greater potency than compound 1 (H. pylori SS1 [1]): 4 fold
COc1ccc([C@@H](CO)Nc2ncnc3sc(-c4ccccc4)cc23)cc1 [Compound 27, (S)-2-(4-methoxyphenyl)-2-((6-phenylthieno[2,3-d]pyrimidin-4-yl)amino)ethan-1-ol]	50100 nM	50.1 nM	100 nM	IC50 (H. pylori ATCC 43504; ATCC43504): 53 nM; IC50 (H. pylori SS1 [1]; SS1): 110 nM
COc1ccc(CC(CO)Nc2ncnc3sc(-c4ccccc4)cc23)cc1 (centres unmarked) [Compound 24, 3-(4-methoxyphenyl)-2-((6-phenylthieno[2,3-d]pyrimidin-4-yl)amino)propan-1-ol]	15800 nM	126 nM	251 nM	
c1ccc(-c2cc3c(NCCc4ccncc4)ncnc3s2)cc1 [Compound 21, 6-phenyl-N-(2-(pyridin-4-yl)ethyl)thieno[2,3-d]pyrimidin-4-amine]	126000 nM	2510 nM	1260 nM	
OC[C@H](Nc1ncnc2scc(-c3ccccc3)c12)c1ccccc1 [Compound 40, (R)-2-phenyl-2-((5-phenylthieno[2,3-d]pyrimidin-4-yl)amino)ethan-1-ol]	31600 nM	3980 nM	501 nM	
COc1ccc(CCNc2ncnc3sc(-c4ccccc4)cc23)cc1OC [Compound 19, N-(3,4-dimethoxyphenethyl)-6-phenylthieno[2,3-d]pyrimidin-4-amine]	126000 nM	158 nM	39.8 nM	fold improved potency over compound 2 (H. pylori ATCC 43504; ATCC43504): 11 fold; IC50 (H. pylori ATCC 43504; ATCC43504): 160 nM
OCCCCNc1ncnc2sc(-c3ccccc3)cc12 [Compound 15, 4-((6-phenylthieno[2,3-d]pyrimidin-4-yl)amino)butan-1-ol]	126000 nM	1580 nM	316 nM	
Cc1sc2ncnc(N[C@@H](CO)c3ccccc3)c2c1-c1ccccc1 [Compound 39, (R)-2-((6-methyl-5-phenylthieno[2,3-d]pyrimidin-4-yl)amino)-2-phenylethan-1-ol]	126000 nM	15800 nM	7940 nM	
CN(CCCO)c1ncnc2sc(-c3ccccc3)cc12 [Compound 8, 3-(methyl(6-phenylthieno[2,3-d]pyrimidin-4-yl)amino)propan-1-ol]	100000 nM	15800 nM	6310 nM	
CCC(CO)Nc1ncnc2sc(-c3ccccc3)cc12 (centres unmarked) [Compound 16, 2-((6-phenylthieno[2,3-d]pyrimidin-4-yl)amino)butan-1-ol]	39800 nM	100 nM	20 nM	
COCC(C)Nc1ncnc2sc(-c3ccccc3)cc12 (centres unmarked) [Compound 14, N-(1-methoxypropan-2-yl)-6-phenylthieno[2,3-d]pyrimidin-4-amine]	31600 nM	1260 nM	398 nM	fold less potent than compound 10 (H. pylori ATCC 43504; ATCC43504): 29 fold
COc1ccc([C@H](CO)Nc2ncnc3sc(-c4ccccc4)cc23)c(F)c1 [Compound 29, (R)-2-(2-fluoro-4-methoxyphenyl)-2-((6-phenylthieno[2,3-d]pyrimidin-4-yl)amino)ethan-1-ol]	31600 nM	20 nM	12.6 nM	MIC [3]: ≥ 16 µg/mL
CCC(O)CNc1ncnc2sc(-c3ccccc3)cc12 (centres unmarked) [Compound 17, 1-((6-phenylthieno[2,3-d]pyrimidin-4-yl)amino)butan-2-ol]	39800 nM	794 nM	251 nM	
COc1ccc([C@H](CO)Nc2ncnc3sc(-c4ccccc4)cc23)cc1 [Compound 26, (R)-2-(4-methoxyphenyl)-2-((6-phenylthieno[2,3-d]pyrimidin-4-yl)amino)ethan-1-ol]	15800 nM	10 nM	6.31 nM	fold increase in potency (H. pylori ATCC 43504): > 69 fold; IC50 (H. pylori ATCC 43504; ATCC43504): 10 nM; IC50 (H. pylori SS1 [1]; SS1): 6.8 nM; fold increase in potency (H. pylori SS1 [1]): > 69 fold; MIC [3]: ≥ 16 µg/mL
C[C@@H](CO)Nc1ncnc2sc(-c3ccccc3)cc12 [Compound 12, (S)-2-((6-phenylthieno[2,3-d]pyrimidin-4-yl)amino)propan-1-ol]	251000 nM	5010 nM	2510 nM	
COc1ccc([C@H](CO)Nc2ncnc3sc(-c4ccccc4)cc23)cc1F [Compound 30, (R)-2-(3-fluoro-4-methoxyphenyl)-2-((6-phenylthieno[2,3-d]pyrimidin-4-yl)amino)ethan-1-ol]	31600 nM	15.8 nM	12.6 nM	MIC [3]: ≥ 16 µg/mL
Cc1ccc(CCNc2ncnc3sc(-c4ccccc4)cc23)cc1C [Compound 20, N-(3,4-dimethylphenethyl)-6-phenylthieno[2,3-d]pyrimidin-4-amine]	< 15800 nM	79.4 nM	501 nM	
OC[C@H](Nc1ncnc2sc(-c3ccccc3)cc12)c1ccccc1 [Compound 28, (R)-2-phenyl-2-((6-phenylthieno[2,3-d]pyrimidin-4-yl)amino)ethan-1-ol]	< 20000 nM	25.1 nM	10 nM	IC50 (H. pylori ATCC 43504; ATCC43504): 23 nM; MIC of resistant isolates relative to wildtype [4]: 8 fold; MIC [3]: ≥ 16 µg/mL
Cc1c(-c2ccccc2)sc2ncnc(N[C@@H](CO)c3ccccc3)c12 [Compound 38, (R)-2-((5-methyl-6-phenylthieno[2,3-d]pyrimidin-4-yl)amino)-2-phenylethan-1-ol]	20000 nM	316 nM	50.1 nM	
CC(CO)Nc1ncnc2sc(-c3ccccc3)cc12 (centres unmarked) [Compound 10, 2-((6-phenylthieno[2,3-d]pyrimidin-4-yl)amino)propan-1-ol]	100000 nM	39.8 nM	79.4 nM	fold increase in potency over compound 1 (H. pylori ATCC 43504; ATCC43504): 37 fold; fold greater potency than compound 1 (H. pylori SS1 [1]): 20 fold
c1ccc(-c2cc3c(NCCc4cccnc4)ncnc3s2)cc1 [Compound 22, 6-phenyl-N-(2-(pyridin-3-yl)ethyl)thieno[2,3-d]pyrimidin-4-amine]	100000 nM	6310 nM	3160 nM	
Cc1sc2ncnc(N[C@@H](CO)c3ccccc3)c2c1C [Compound 37, (R)-2-((5,6-dimethylthieno[2,3-d]pyrimidin-4-yl)amino)-2-phenylethan-1-ol]	< 20000 nM	6310 nM	631 nM	
COc1cccc(CNc2ncnc3sc(-c4ccccc4)cc23)c1OC [Compound 23, N-(2,3-dimethoxybenzyl)-6-phenylthieno[2,3-d]pyrimidin-4-amine]	25100 nM	1580 nM	501 nM	
C[C@H](CO)Nc1ncnc2sc(-c3ccccc3)cc12 [Compound 13, (R)-2-((6-phenylthieno[2,3-d]pyrimidin-4-yl)amino)propan-1-ol]	31600 nM	158 nM	31.6 nM	fold greater potency than compound 1 (H. pylori SS1 [1]): 56 fold
COc1ccc([C@H](CN)Nc2ncnc3sc(-c4ccccc4)cc23)cc1F [Compound 31, (R)-1-(3-fluoro-4-methoxyphenyl)-N^1-(6-phenylthieno[2,3-d]pyrimidin-4-yl)ethane-1,2-diamine]	50100 nM	3160 nM	1000 nM	fold increase in H. pylori IC50 on substituting hydroxyl for primary amine (H. pylori ATCC 43504; ATCC 43504, relative to 30): > 79 fold; fold increase in H. pylori IC50 on substituting hydroxyl for primary amine (H. pylori SS1 [1]; SS1, relative to 30): > 79 fold; MIC [3]: ≥ 16 µg/mL
